pEC50: −log10 of the molar value. Activity calls are given as the source filed them. The rule behind the calls is not given here.
Columns and labels:
Type in all cases: cell-based
[1] = molecular target: T1, Retinoic acid receptor RXR-alpha (Homo sapiens) (UniProt P19793); test: Agonist activity at Gal4-LBD fused RXRalpha (unknown origin) expressed in HEK293T cells assessed as fold activation at 10 uM after 14 to 16 hrs by dual-Glo luciferase assay relative to untreated control
T1 sequence (whole entry): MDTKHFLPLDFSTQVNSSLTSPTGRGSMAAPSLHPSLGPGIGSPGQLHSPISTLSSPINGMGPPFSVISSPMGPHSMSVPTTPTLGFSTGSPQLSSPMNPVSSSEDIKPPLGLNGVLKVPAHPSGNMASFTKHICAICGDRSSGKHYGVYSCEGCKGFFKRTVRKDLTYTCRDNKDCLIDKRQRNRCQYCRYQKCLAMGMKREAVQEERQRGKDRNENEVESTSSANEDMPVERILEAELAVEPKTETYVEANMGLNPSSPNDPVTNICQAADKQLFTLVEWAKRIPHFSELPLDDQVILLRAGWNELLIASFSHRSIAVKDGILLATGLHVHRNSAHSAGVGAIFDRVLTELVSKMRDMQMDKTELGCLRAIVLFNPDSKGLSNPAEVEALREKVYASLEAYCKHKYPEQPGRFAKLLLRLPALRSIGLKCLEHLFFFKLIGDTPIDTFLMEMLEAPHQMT
Summary of the method: (§1)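 Gal4-hybrid RXRα/β/γ reporter gene assays in HEK293T cells. Fold activation is the maximal fold activation versus 0.1% DMSO.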

[2] = molecular target: T1, Retinoic acid receptor RXR-alpha (Homo sapiens); test: Agonist activity at Gal4-LBD fused RXRalpha (unknown origin) expressed in HEK293T cells at 10 uM after 14 to 16 hrs by dual-Glo luciferase assay
[3] = molecular target: T2, Retinoic acid receptor RXR-gamma (Homo sapiens) (UniProt P48443); test: Agonist activity at Gal4-LBD fused RXRgamma (unknown origin) expressed in HEK293T cells at 10 uM after 14 to 16 hrs by dual-Glo luciferase assay
T2 sequence (whole entry): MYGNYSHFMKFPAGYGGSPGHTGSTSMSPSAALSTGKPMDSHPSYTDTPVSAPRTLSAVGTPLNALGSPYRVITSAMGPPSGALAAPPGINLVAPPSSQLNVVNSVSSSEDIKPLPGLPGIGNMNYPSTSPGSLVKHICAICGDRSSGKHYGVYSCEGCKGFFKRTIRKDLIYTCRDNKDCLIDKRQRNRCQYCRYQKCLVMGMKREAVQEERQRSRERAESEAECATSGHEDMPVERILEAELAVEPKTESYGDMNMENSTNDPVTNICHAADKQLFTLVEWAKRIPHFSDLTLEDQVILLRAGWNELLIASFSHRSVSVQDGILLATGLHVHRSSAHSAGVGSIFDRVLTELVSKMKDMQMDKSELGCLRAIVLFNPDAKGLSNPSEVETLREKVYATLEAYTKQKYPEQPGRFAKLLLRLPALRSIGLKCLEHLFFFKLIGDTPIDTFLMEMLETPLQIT

[4] = molecular target: T3, Retinoic acid receptor RXR-beta (Homo sapiens) (UniProt P28702); test: Agonist activity at Gal4-LBD fused RXRbeta (unknown origin) expressed in HEK293T cells assessed as fold activation after 14 to 16 hrs by dual-Glo luciferase assay relative to untreated control; summary of the method: as §1
T3 sequence (whole entry): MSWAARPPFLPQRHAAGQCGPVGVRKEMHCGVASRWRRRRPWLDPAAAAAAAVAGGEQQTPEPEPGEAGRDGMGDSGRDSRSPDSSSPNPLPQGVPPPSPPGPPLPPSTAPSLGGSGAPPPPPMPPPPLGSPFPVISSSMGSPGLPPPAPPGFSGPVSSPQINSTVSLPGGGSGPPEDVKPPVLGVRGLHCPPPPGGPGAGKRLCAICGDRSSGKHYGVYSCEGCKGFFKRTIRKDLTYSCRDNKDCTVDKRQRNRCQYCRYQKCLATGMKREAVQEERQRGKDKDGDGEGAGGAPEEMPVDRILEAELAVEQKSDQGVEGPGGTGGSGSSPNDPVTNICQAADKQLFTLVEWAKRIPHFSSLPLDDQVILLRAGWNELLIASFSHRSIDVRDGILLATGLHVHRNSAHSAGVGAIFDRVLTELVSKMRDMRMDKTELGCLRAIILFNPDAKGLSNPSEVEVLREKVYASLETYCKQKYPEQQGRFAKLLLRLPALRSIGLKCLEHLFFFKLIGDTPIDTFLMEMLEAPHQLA

[5] = molecular target: T4, Retinoic acid receptor RXR-gamma (Homo sapiens, UniProt P48443); test: Agonist activity at Gal4-LBD fused RXRgamma (unknown origin) expressed in HEK293T cells after 14 to 16 hrs by dual-Glo luciferase assay; summary of the method: as §1
T4 sequence (P48443 whole entry): T2 sequence (whole entry)

[6] = Agonist activity at full-length human RXR/LXR expressed in HEK293T cells at 10 uM after 14 to 16 hrs in presence of 1 uM T0901317 by dual-glo luciferase reporter gene assay relative to T0901317; settings: HEK-293T, read-out: Activity
Summary of the method: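 Synergy format: the test compound was co-applied with the partner-receptor reference agonist at 1 μM, either T0901317 (RXR:LXR) or rosiglitazone (RXR:PPARγ). Relative synergistic activation was derived from three independent experiments, each in duplicate; mean reported.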

[7] = molecular target: T1, Retinoic acid receptor RXR-alpha (Homo sapiens); test: Agonist activity at Gal4-LBD fused RXRalpha (unknown origin) expressed in HEK293T cells at 0.1 to 3 uM after 14 to 16 hrs in presence of RXR antagonist HX531 by dual-Glo luciferase reporter gene assay
[8] = Agonist activity at full-length human RXR/LXR expressed in HEK293T cells at 20 uM after 14 to 16 hrs by dual-glo luciferase reporter gene assay relative to untreated control; settings: HEK-293T, read-out: Activity
Summary of the method: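 RXR:LXR or RXR:PPARγ heterodimer reporter assay with test compound alone. Activation expressed relative to 0.1% DMSO vehicle. Three independent experiments, each in duplicate; mean reported.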

[9] = molecular target: T5, Retinoic acid receptor beta (Homo sapiens) (UniProt P10826); test: Agonist activity at Gal4-LBD fused RARbeta (unknown origin) expressed in HEK293T cells at 20 uM after 14 to 16 hrs by dual-Glo luciferase assay
T5 sequence (whole entry): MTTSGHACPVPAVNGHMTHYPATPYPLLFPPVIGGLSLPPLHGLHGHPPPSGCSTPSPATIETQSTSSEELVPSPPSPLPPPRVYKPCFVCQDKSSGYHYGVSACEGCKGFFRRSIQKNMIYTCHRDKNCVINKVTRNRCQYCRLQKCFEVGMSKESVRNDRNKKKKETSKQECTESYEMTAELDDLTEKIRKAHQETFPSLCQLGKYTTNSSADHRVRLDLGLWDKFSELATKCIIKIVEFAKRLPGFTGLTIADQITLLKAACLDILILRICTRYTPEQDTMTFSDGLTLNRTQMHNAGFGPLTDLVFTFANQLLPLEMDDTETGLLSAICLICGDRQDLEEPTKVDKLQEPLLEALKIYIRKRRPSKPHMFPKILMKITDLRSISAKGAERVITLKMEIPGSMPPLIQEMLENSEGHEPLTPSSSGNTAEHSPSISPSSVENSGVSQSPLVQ
Summary of the method: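 Gal4-hybrid reporter gene selectivity panel of related nuclear receptors (PPARα/β/γ, RARα/β/γ) in HEK293T cells. Activity is read as mean fold activation versus 0.1% DMSO vehicle, n ≥ 2.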

Cc1cc(-c2cc(C(C)(C)C)cc(C(C)(C)C)c2)ccc1C(=O)O
fold change (FC) [1]: 3 | Activity [2]: inactive | Activity [3]: inactive | fold change (FC) [4]: 38

Cc1cc(-c2cc(C(F)(F)F)cc(C(F)(F)F)c2)ccc1CC(=O)O
pEC50 [5]: 6.00 | activity at 10 µM [6]: 64% | Activity [7]: inactive

Cc1cc(-c2ccc(C(=O)O)cc2)cc(C(C)(C)C)c1
activity at 20 µM [8]: 87% | Activity [9]: Active
